# Only some compounds are listed: those with a hit (about 4.8% of all), similar ones and a draw of the others.
# Efflux pump inh: inhibitors of Candida antifungal efflux pumps expressed in yeast | S. cerevisiae Candida pump triplex, Nile Red efflux | AID 485275 | inhibition, % at 10 µM | actives 0.44% (n = 330,000);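 active = plate passing quality check with inhibition over a set limit, or well fluorescence over plate mean plus 4 SD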;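 note: Nile Red retained in pooled yeast measured as flow cytometry median fluorescence; 0% = buffer negative control and 100% = Enniatin B positive control; higher means more Nile Red kept so more efflux inhibition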
# WT yeast gro inh: growth inhibition of WT yeast, mitochondrial fusion screen; AID 1362; inhibition, % at 10 µM; actives 2.1% (n = 190,000); mitochondrial fusion phenotypic screen, WT strain; in the data active = inhibition above about 58%; tested in S. cerevisiae
# Beta cell apopt: blocks beta cell apoptosis | INS-1E cytokine-induced death, ATP luminescence, 48 h; percent of positive-control rescue, neutral wells zero | protection from apoptosis, % (test concentration not listed) | actives 0.8% (n = 300,000);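 active = Every replicate reaches about 75%, or at least half do and their mean reaches it too, limit read from the data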;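 note: 0% = cytokine-treated negative control wells and 100% = positive control rescue; higher means more ATP so stronger rescue from cytokine killing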
# T cruzi inh: T. cruzi replication inhibition | T. cruzi beta-gal in NIH3T3, luminescence, 90 h | inhibition, % (concentration not given with the values) | actives 1.4% (n = 300,000) | AID 1885;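 active = mean inhibition across valid replicates above about 55%, limit read from the data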;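 note: signal also drops with host cell toxicity which is not excluded here; 0% = plate median of DMSO wells and 100% = zero luminescence signal; higher percent means less beta-gal luminescence so fewer parasites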
#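 System: Mouse NIH/3T3 fibroblasts infected with β-gal-expressing T. cruzi Tulahuen C4 | Quantity: NIH/3T3 cells, 5,000 per well | Reagent: 5000 reporter trypomastigotes per well | Dosing: Compound pinned at 50 nL/well, DMSO | Schedule: 3 h host attachment, then at least 90 h co-culture | Detection: GalScreen luminescence, 60 min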
# SUMO Mot1 rescue: SUMOylation pathway inhibition by Mot1-301 growth rescue. S. cerevisiae Mot1-301 growth rescue, ATP luminescence, 38.5C; percent above DMSO median, 100 means doubled. actives 1% (n = 320,000). growth rescue, % at 18.8 µM;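 active = every valid replicate shows activation above 250% relative to neutral control wells; inactive = the rest, any valid replicate at or below 250%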;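 note: OY570 slx delta 5 strain wells were the positive control but not used for scaling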
# CSC inhib: cancer stem cell inhibition | cancer stem cell-like cells viability, luminescence | inhibition, % at 7.5 µM | actives 1.1% (n = 300,000); in the data active = inhibition above about 75%; tested in HMLE shEcad cells
# An asterisk follows results filed as active; ? = inconclusive; · = not tested or not shown.
SMILES,Efflux pump inh,WT yeast gro inh,Beta cell apopt,T cruzi inh,SUMO Mot1 rescue,CSC inhib
Cc1cc(C)cc(-n2c(C)cc(/C=C3\C(=N)N4N=C(CC(C)C)SC4=NC3=O)c2C)c1,0,-2,12,16,-4,103*
Cc1ccc(NC(=S)N(Cc2ccc(Br)cc2)Cc2ccc(C(=O)O)cc2)cc1C,0,67*,0,-6,10,4
COc1ccc(CC2S/C(=N/N=C/c3ccccc3O)NC2=O)cc1 (configuration not stated),0,·,57,15,29,?
CCOC(=O)C1(CCCc2ccccc2)CCN(C(=O)c2cnn(CC)c2)CC1,0,14,-1,·,14,9
c1ccc(Nc2nc(-c3ccncc3)cs2)cc1,0,11,-10,65*,-10,-3
CCC(C)Sc1ccc(-c2nc3cnccn3c2NC2CCCCC2)cc1 (configuration not stated),0,·,15,25,-16,126*
O=C(Nc1ccccc1)Nc1ncc([N+](=O)[O-])s1,·,70*,·,-22,·,·
COC(=O)c1c(C)c(OC(=O)c2c(C)cc(O)c(C=O)c2O)cc(C)c1O,0,·,3,-7,-21,0
COC(=O)Cn1cnc(C(=O)Nc2ccc(C)c(C)c2)n1,0,·,·,·,·,·
CC1CCN(c2nc3ccccc3nc2C(C#N)C(=O)OC2CCCCC2)CC1 (configuration not stated),0,·,-4,7,296,·
C/C(=N\Nc1ccc([N+](=O)[O-])cc1)c1ccc(O)cc1,0,17,0,-12,337*,28
Nc1nnc(C(c2ccccc2)c2ccccc2)s1,0,6,-1,-2,-11,8
O=C(Nc1ccc(O)cc1)c1ccc(NC(=O)c2cccs2)cc1,0,·,-5,-19,5,85*
CC(=O)c1ccccc1NC(=O)COC(=O)c1cc(C)oc1C,0,·,-2,·,9,-1
OCCN1CCN(CC(O)COc2ccc(C34CC5CC(CC(C5)C3)C4)cc2)CC1 (configuration not stated),0,94,47,33,39,112*
CCOC(=O)C1(CCOc2ccccc2)CCN(Cc2cccc3c2OCO3)CC1,0,18,0,65*,71,14
CCC(NC(=O)COc1cc2c(c3oc(=O)c(C)c(C)c13)CCC(C)(C)O2)C(=O)O (configuration not stated),0,·,-1,-2,-8,-4
CCC(NC(=O)Cc1c(C)c2cc3c(cc2oc1=O)OC(C)(C)CC3)C(=O)O (configuration not stated),0,·,1,-12,-17,-13
CCOc1ccccc1CN1CCN(Cc2[nH]c3ccccc3c2C)CC1CCO (configuration not stated),0,-1,3,66*,8,18
CCCCCCn1c(=O)[nH]c2nc3cc(N)ccc3nc2c1=O,0,-12,-13,-1,0,82*
CCn1cc(/C=C(\NC(=O)c2ccccc2F)C(=O)NCCCn2ccnc2)c2ccccc21,0,·,1,-5,-7,4
C=CCOc1c(Cl)cc(CNCCCN2CCOCC2)cc1OC,0,·,-1,56*,-12,-4
CCNC(=S)NNC(=O)c1cc(-c2ccc(OC)cc2)nc2ccccc12,0,68*,53,-24,-51,26
CCNC(=S)NNC(=O)c1cc(-c2cccc(C)c2)nc2ccccc12,0,29,42,19,-58,11
Cc1cccc(CN2CCc3c(OCC(=O)N4CCCc5ccccc54)cccc3C2=O)c1,0,3,9,8,9,53
SMILES,Efflux pump inh,WT yeast gro inh,Beta cell apopt,T cruzi inh,SUMO Mot1 rescue,CSC inhib
CCOC(=O)COc1ccc2c(C#N)c3ccccn3c2c1,·,5,·,·,·,·
N#CC(c1ccc(Cl)cc1)c1ccc2c(C(F)(F)F)cc(C(F)(F)F)nc2n1 (configuration not stated),0,85*,124*,?,-37,-13
Cc1cc(C(=O)NCc2cc(F)cc3c2OCOC3)nn1C,0,·,·,-7,-5,-10
Cc1cc(C)c2c(=O)n(CC(=O)NCCCN3CCOCC3)sc2n1,0,17,-2,23,353*,-7
CN1CCN(S(=O)(=O)c2ccc(NC(=O)c3cccs3)cc2)CC1,0,7,-1,-13,129,-7
CN(C)S(=O)(=O)c1ccc(C(=O)Oc2cc(=O)[nH]c3ccccc23)cc1,0,·,1,-4,465*,6

# Screening results: PubChem, several laboratories
